These results are taken from ChEMBL document CHEMBL1125641, “Syntheses and in vitro evaluation of water-soluble "cationic metalloporphyrin-ellipticine" molecules having a high affinity for DNA” (J Med Chem, 1991).

In assay [1] the test system is L1210. The assay can be described thus: Concentration required to reduce 50% growth of L1210 cells in 48 hr. Type of assay: functional, cell-based, Mus musculus. In a few lines: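 Murine leukemia L1210 cells grown in vitro with the derivatives, which were dissolved in water. Growth was scored after 48 h against untreated controls. IC50 is the concentration that cuts cell multiplication by 50%. Values are the mean of two or three determinations, or four independent experiments where a standard deviation is given.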

In assay [2] the test system is L1210. The assay can be described thus: Concentration required to reduce 50% growth of L1210 cells in 48h; b=No inhibition at 7.5 uM. Type of assay: functional, cell-based, Mus musculus. In a few lines: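 Murine leukaemia L1210 cells grown in vitro, with the metalloporphyrin derivatives dissolved in water. Growth was measured after 48 h against untreated controls. IC50 is the concentration that cuts the rate of cell multiplication by 50%. Values are the mean of two or three determinations, or of four independent experiments where a deviation is given.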

Assay [3] has as its system Nucleic Acid. Briefly: DNA affinity constant to poly[d(G-C)]. To be noted: Bos taurus. Type of assay: nucleic-acid assay. In a few lines: (§1)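 Ethidium bromide displacement at 25 °C in 0.01 M cacodylate pH 7.0 with 10 mM NaCl, using 1.26 μM EB and 1 μM polynucleotide (poly[d(A-T)] or poly[d(G-C)]). Bound-EB fluorescence was read across varying drug concentrations. The concentration displacing 50% of EB came from nonlinear-regression fitting, and Kapp was derived from it by the Baguley method.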

Assay [4] deals with Nucleic Acid. The assay can be described thus: DNA affinity constant to poly[d(A-T)]. Type of assay: nucleic-acid assay. The conditions noted are these: Bos taurus. The gist of the method: as §1
Setting [5] is: tested as the Zn salt or complex.

As a reminder, the IC50 is the concentration at which inhibition is half-maximal. Higher therefore signals weaker potency. For BLEOMYCIN, inhibition with L1210 [1] (l1210) was half-maximal at 1700 nM (IC50).

For `CC(=O)[O-].CC(=O)[O-].CC(=O)[O-].CC(=O)[O-].COc1ccc2[nH]c3c(C)c4cc[n+](CCCCC(=O)Nc5ccc(-c6c7nc(c(-c8cc[n+](C)cc8)c8ccc([nH]8)c(-c8cc[n+](C)cc8)c8nc(c(-c9cc[n+](C)cc9)c9ccc6[nH]9)C=C8)C=C7)cc5)cc4c(C)c3c2c1.[Zn]`, the IC50 entry in the assay on L1210 [2] is “No growth inhibition”. Also, the K app in the assay with Nucleic Acid [3] (setting [5]) stood at 1.9e+08 M⁻¹; with Nucleic Acid [4] (setting [5]), 2e+09 M⁻¹.

On to `COc1ccc2[nH]c3c(C)c4cc[n+](CCCCC(=O)O)cc4c(C)c3c2c1`, for which the K app in the assay on Nucleic Acid [3] worked out at 4.9e+06 M⁻¹; in the assay on Nucleic Acid [4] it was 2.5e+06 M⁻¹. Besides, the IC50 in the assay on L1210 [1] (Mus musculus, L1210, 48 h) was above 23000 nM.
